ChEMBL document CHEMBL4619800, “β-Hydroxy- and β-Aminophosphonate Acyclonucleosides as Potent Inhibitors of Plasmodium falciparum Growth” (J Med Chem, 2020)
The source made the active and inactive calls. The calls are words filed in the database; no cut-off is given here.

Tests used:
Plasmodium falciparum [1] = assay: Antiplasmodial activity against Plasmodium falciparum 3D7 infected in erythrocytes assessed as reduction in [3H]hypoxanthine incorporation preincubated for 48 hrs followed by [3H]hypoxanthine addition and measured after 18 hrs by topcount scintillation counting analysis; type: functional, organism-based
Procedure, shortened: (§1)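 Modified Desjardins test. Infected erythrocytes at 1.5% final hematocrit and 0.6% parasitemia, in HEPES-buffered RPMI 1640 with 10% AB human serum and a range of compound concentrations, for 48 h. Then [³H]hypoxanthine (0.5 μCi/well) added for 18 h. Freeze-thaw lysis, filter harvest, scintillation counting, uninfected-erythrocyte background subtracted. IC50 from sigmoidal variable-slope regression. Mean of ≥3 independent experiments in duplicate.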

[2] = Toxicity in human K562 cells assessed as effect on cell growth measured after 24 hrs by [3H]thymidine incorporation based assay
Procedure, shortened: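 K562 cells seeded at 8000 per well in RPMI 1640 with 10% FCS. Incubated 24 h at 37 °C, 5% CO₂ with a range of compound concentrations. Then 0.5 μCi [³H]thymidine added for 6 h. Freeze-thaw, harvest of macromolecules and scintillation counting, with medium-only background subtracted.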

Plasmodium falciparum [3] = assay: Antiplasmodial activity against chloroquine-resistant Plasmodium falciparum W2 infected in erythrocytes assessed as reduction in [3H]hypoxanthine incorporation preincubated for 48 hrs followed by [3H]hypoxanthine addition and measured after 18 hrs by topcount scintillation counting analysis; type: functional, organism-based; procedure, shortened: as §1
[4] = Selectivity index, ratio of IC50 for human K562 cells to IC50 for antiplasmodial activity against Plasmodium falciparum 3D7 infected in erythrocytes; type: toxicity, cell-based; conditions: K562 cells versus Plasmodium falciparum 3D7 in erythrocytes, read-out: Ratio IC50
Plasmodium falciparum [5] = assay: Antiplasmodial activity against chloroquine-resistant Plasmodium falciparum FcM29 infected in erythrocytes assessed as reduction in [3H]hypoxanthine incorporation preincubated for 48 hrs followed by [3H]hypoxanthine addition and measured after 18 hrs by topcount scintillation counting analysis; type: functional, organism-based; procedure, shortened: as §1
Plasmodium berghei [6] = assay: Antiplasmodial activity against Plasmodium berghei ANKA infected in ip dosed Swiss NMRI mouse assessed as reduction in parasitemia administered once daily for 4 days measured 24 hrs post-last dose by Giemsa-staining based assay; type: functional
Procedure, shortened: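 Female Swiss NMRI mice infected on day 0 by IV injection of 10⁷ P. berghei ANKA-infected erythrocytes. Dosed ip once daily for 4 days from day 1, 3 mice per group. Test doses 0–30 mg/kg in 0.9% NaCl; artesunate 0–27 mg/kg in DMSO. Controls received vehicle. Parasitemia counted on day 5 from Giemsa-stained smears, and ED50 taken as the dose giving 50% parasitemia reduction.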

Plasmodium berghei [7] = assay: Antiplasmodial activity against Plasmodium berghei ANKA infected in Swiss NMRI mouse assessed as parasitemia at 30 mg/kg, ip administered once daily for 4 days measured on day 14 by Giemsa-staining based assay relative to control; type: functional
Procedure, shortened: (§2)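 Female Swiss NMRI mice infected on day 0 by IV caudal-vein injection of 10⁷ P. berghei ANKA-infected erythrocytes (clone 2.34). Compound given ip in 0.9% NaCl, 100 μL per mouse, 3 mice per group. Either one daily dose for 4 consecutive days from day 1, or a single dose on day 1. Parasitemia counted on Giemsa-stained thin smears and followed for 30 days. Controls received vehicle only.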

Plasmodium berghei [8] = assay: Antiplasmodial activity against Plasmodium berghei ANKA infected in po dosed Swiss NMRI mouse assessed as reduction in parasitemia administered once daily for 4 days measured 24 hrs post-last dose by Giemsa-staining based assay; type: functional
Procedure, shortened: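 Female Swiss NMRI mice infected on day 0 by IV injection of 10⁷ P. berghei ANKA-infected erythrocytes. Oral dosing in water (100 μL, 3 mice per group) at 0, 1, 3, 10 and 30 mg/kg, once daily for 4 days from day 1. Water-only controls. Day-5 parasitemia counted on Giemsa-stained thin smears, and ED50 derived as the dose reducing parasitemia by 50%.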

Plasmodium falciparum [9] = assay: (§3) Antiplasmodial activity against synchronized ring stage Plasmodium falciparum 3D7 infected in erythrocytes assessed as effect on parasite development by measuring ring stage parasitemia at 2 uM supplemented with fresh medium containing compound every 24 hrs measured at 69 hrs by Giemsa/Diff-quick staining based fluorescence microscopic analysis (reference value: 11.1%); type: functional
Procedure, shortened: (§4)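 Tightly synchronized ring-stage culture at 2.5% hematocrit and 1–2% parasitemia, treated or not with 2 μM for 69 h, with drug-containing medium renewed every 24 h. Thin smears taken every 6 h, methanol-fixed and stained with Diff-Quick (pH 7.2). Parasitemia scored by parasite stage, and morphology examined.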

Plasmodium falciparum [10] = assay: as §3, with “measuring early schizont” for “measuring ring”, “at 39” for “at 69”, “value: 2.1%)” for “value: 11.1%)”; type: functional; procedure, shortened: as §4
Plasmodium falciparum [11] = assay: as §3, with “measuring late schizont” for “measuring ring”, “at 42” for “at 69”, “value: 1.9%)” for “value: 11.1%)”; type: functional; procedure, shortened: as §4
Plasmodium falciparum [12] = assay: as §3, with “measuring late schizont” for “measuring ring”, “at 48” for “at 69”, “value: 0.4%)” for “value: 11.1%)”; type: functional; procedure, shortened: as §4
Plasmodium falciparum [13] = assay: (§5) Antiplasmodial activity against segmented schizont stage Plasmodium falciparum 3D7 infected in erythrocytes assessed as effect on merozoite DNA content at 2 uM supplemented with fresh medium containing compound every 24 hrs measured at 45 hrs by Hoechst staining based immunofluorescence microscopic analysis; type: functional, organism-based
Procedure, shortened: (§6)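 Tightly synchronized ring-stage culture at 2.5% hematocrit and 1–2% parasitemia, treated or not with 2 μM; drug-containing medium changed every 24 h. At 45 h (segmented schizonts), smears fixed in 4% formaldehyde/PBS, glycine-quenched, Triton X-100-permeabilized and BSA-blocked. Stained with α-mTIP and α-MSP1 antibodies, then secondaries, with Hoechst labelling nuclei.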

Plasmodium berghei [14] = assay: Antiplasmodial activity against Plasmodium berghei ANKA infected in Swiss NMRI mouse assessed as parasitemia at 30 mg/kg, ip administered once daily for 4 days measured on day 11 by Giemsa-staining based assay relative to control; type: functional; procedure, shortened: as §2
Plasmodium falciparum [15] = assay: as §3, with “measured after” for “supplemented with fresh medium containing compound every”, “24” for “24 hrs measured at 69”, “2.1%)” for “11.1%)”; type: functional; procedure, shortened: as §4
Plasmodium falciparum [16] = assay: as §3, with “uM” for “uM supplemented with fresh medium containing compound every 24 hrs”, “immediately” for “at 69 hrs”, “2.1%)” for “11.1%)”; type: functional; procedure, shortened: as §4
Plasmodium berghei [17] = assay: Antiplasmodial activity against Plasmodium berghei ANKA infected in Swiss NMRI mouse assessed as reduction in parasitemia at 30 mg/kg, ip administered as single dose by Giemsa-staining based assay relative to control; type: functional; parameters: scale not given: the % may be the effect or the level left; procedure, shortened: as §2
Plasmodium falciparum [18] = assay: as §5, with “development” for “DNA content”; type: functional, organism-based; procedure, shortened: as §6
Plasmodium falciparum [19] = assay: as §3, with “48” for “69”, “9.9%)” for “11.1%)”; type: functional; procedure, shortened: as §4

In the case of `O=c1[nH]c(=O)c2ncn(CC[C@@H](O)CP(=O)(O)O)c2[nH]1`, the IC50 (Plasmodium falciparum [1]) is reported as 590 µM and the IC50 at 24 h [2] is reported as greater than 1000 µM.

Work on `O=c1[nH]cnc2c1ncn2CC[C@H](O)CP(=O)(O)O` yielded an IC50 (Plasmodium falciparum [1]) greater than 1000 µM and an IC50 at 24 h [2] greater than 1000 µM.

Molecule `Nc1nc2c(ncn2CC[C@H](O)CP(=O)(O)O)c(=O)[nH]1` has an IC50 (Plasmodium falciparum [1]) of 6.1 µM, an IC50 (Plasmodium falciparum [3]) of 5.6 µM and an IC50 at 24 h [2] greater than 1000 µM. It also gave a selectivity ratio [4] of 164 and an IC50 (Plasmodium falciparum [5]) of 4.5 µM.

With `Nc1nc(N)c2ncn(CC[C@H](O)CP(=O)(O)O)c2n1` the IC50 (Plasmodium falciparum [1]) was greater than 1000 µM and the IC50 at 24 h [2] was greater than 1000 µM.

With `Nc1ncnc2c1ncn2CC[C@@H](O)CP(=O)(O)O` the IC50 (Plasmodium falciparum [1]) was greater than 1000 µM and the IC50 at 24 h [2] was greater than 1000 µM.

`Nc1nc(N)c2ncn(CC[C@H](N)CP(=O)(O)O)c2n1` showed an IC50 (Plasmodium falciparum [1]) greater than 100 µM and an IC50 at 24 h [2] greater than 1000 µM.

`Nc1ncc2ncn(CC[C@@H](O)CP(=O)(O)O)c2n1` gave an IC50 (Plasmodium falciparum [1]) of 67 µM, an IC50 at 24 h [2] greater than 1000 µM and a selectivity ratio [4] greater than 16.

`Nc1nc(N)c2ncn(CC[C@@H](N)CP(=O)(O)O)c2n1` showed an IC50 (Plasmodium falciparum [1]) greater than 100 µM and an IC50 at 24 h [2] greater than 1000 µM.

Work on `Nc1nc(N)c2ncn(CC[C@@H](O)CP(=O)(O)O)c2n1` yielded an IC50 (Plasmodium falciparum [1]) of 48 µM, an IC50 at 24 h [2] greater than 1000 µM and a selectivity ratio [4] greater than 21.

For `C[C@H]1[C@H](OC(=O)CCC(=O)O)O[C@@H]2O[C@@]3(C)CC[C@H]4[C@H](C)CC[C@@H]1[C@@]24OO3` [ARTESUNATE], the ED50 (Plasmodium berghei [6]) was 0.1 mg/kg.

With `CCN(CC)CCCC(C)Nc1ccnc2cc(Cl)ccc12` (stereo not drawn) [CHLOROQUINE] the IC50 at 24 h [2] was 25.3 µM.

`Nc1nc(O)c2ncn(CC[C@@H](N)CP(=O)(O)O)c2n1` showed an IC50 (Plasmodium falciparum [1]) greater than 100 µM and an IC50 at 24 h [2] greater than 1000 µM.

With `Nc1nc2c(ncn2CC[C@@H](O)CP(=O)([O-])[O-])c(=O)[nH]1.[Na+].[Na+]` the IC50 (Plasmodium falciparum [1]) was 0.074 µM, the Activity (Plasmodium berghei [7]) was 1.7% and the ED50 (Plasmodium berghei [8]) was 30 mg/kg. The Activity (Plasmodium falciparum [9]) was 0%, the IC50 (Plasmodium falciparum [3]) was 0.045 µM and the Activity (Plasmodium falciparum [10]) was 2.1%. It also gave an IC50 at 24 h [2] greater than 1000 µM, an Activity (Plasmodium falciparum [11]) of 1.7% and an Activity (Plasmodium falciparum [12]) of 1.3%. The Activity (Plasmodium falciparum [13]) was “inactive”, the Activity (Plasmodium berghei [14]) was 6.9 - 16.7% and the Activity (Plasmodium falciparum [15]) was 2.1%. For the same molecule, the Activity (Plasmodium falciparum [16]) was 2.1%, the selectivity ratio [4] was greater than 1350 and the Activity (Plasmodium berghei [17]) was 95%. The Activity (Plasmodium falciparum [18]) was “inactive”, the Activity (Plasmodium falciparum [19]) was 0.6% and the ED50 (Plasmodium berghei [6]) was 0.56 mg/kg. The IC50 (Plasmodium falciparum [5]) was 0.03 µM.

`O=c1[nH]c(=O)c2ncn(CC[C@H](O)CP(=O)(O)O)c2[nH]1` gave an IC50 (Plasmodium falciparum [1]) of 910 µM, an IC50 at 24 h [2] greater than 1000 µM and a selectivity ratio [4] greater than 1.

`Nc1ncnc2c1ncn2CC[C@H](O)CP(=O)(O)O` showed an IC50 (Plasmodium falciparum [1]) greater than 1000 µM and an IC50 at 24 h [2] greater than 1000 µM.

In the case of `Nc1ncnc2c1ncn2C[C@H](O)CP(=O)(O)O`, the IC50 (Plasmodium falciparum [1]) is reported as greater than 1000 µM and the IC50 at 24 h [2] is reported as greater than 1000 µM.

`Nc1nc(O)c2ncn(CCCCP(=O)(O)O)c2n1` gave an IC50 (Plasmodium falciparum [1]) of 74 µM, an IC50 at 24 h [2] greater than 1000 µM and a selectivity ratio [4] greater than 17.

For `Nc1nc(O)c2ncn(CC[C@H](N)CP(=O)(O)O)c2n1`, the IC50 (Plasmodium falciparum [1]) was greater than 100 µM and the IC50 at 24 h [2] was greater than 1000 µM.

Molecule `Nc1nc2c(ncn2C[C@H](O)CP(=O)(O)O)c(=O)[nH]1` has an IC50 (Plasmodium falciparum [1]) of 595 µM, an IC50 at 24 h [2] greater than 1000 µM and a selectivity ratio [4] greater than 1.7.

For `O=c1[nH]cnc2c1ncn2CC[C@@H](O)CP(=O)(O)O`, the IC50 (Plasmodium falciparum [1]) was greater than 1000 µM and the IC50 at 24 h [2] was greater than 1000 µM.

`Nc1ncnc2c1ncn2C[C@@H](O)CP(=O)(O)O` showed an IC50 (Plasmodium falciparum [1]) greater than 1000 µM and an IC50 at 24 h [2] greater than 1000 µM.

`Nc1nc(F)nc2c1ncn2CC[C@@H](O)CP(=O)(O)O` showed an IC50 (Plasmodium falciparum [1]) of 26.3 µM, an IC50 at 24 h [2] greater than 1000 µM and a selectivity ratio [4] greater than 38.

With `Nc1nc(O)c2ncn(CC/C=C\P(=O)(O)O)c2n1` the IC50 (Plasmodium falciparum [1]) was greater than 100 µM and the IC50 at 24 h [2] was greater than 1000 µM.

With `Nc1nc2c(ncn2C[C@@H](O)CP(=O)(O)O)c(=O)[nH]1` the IC50 (Plasmodium falciparum [1]) was greater than 1000 µM and the IC50 at 24 h [2] was greater than 1000 µM.

With `Nc1nc(N)c2ncn(C[C@H](O)CP(=O)(O)O)c2n1` the IC50 (Plasmodium falciparum [1]) was 510 µM, the IC50 at 24 h [2] was greater than 1000 µM and the selectivity ratio [4] was greater than 2.

Molecule `Nc1nc(N)c2ncn(C[C@@H](O)CP(=O)(O)O)c2n1` has an IC50 (Plasmodium falciparum [1]) of 327 µM, an IC50 at 24 h [2] greater than 1000 µM and a selectivity ratio [4] greater than 2.6.
